One may read the inhibition as the relative decrease from the control value, in per cent.

For nine compounds, inhibition results are on record in ChEMBL document CHEMBL1150387, “Development and experimental validation of a docking strategy for the generation of kinase-targeted libraries” (J Med Chem, 2008).

Assay [1] can be described thus: Inhibition of PKA at 10 uM by HTRF assay relative to control. The procedure, abridged: (§1)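 HTRF kinase assay, one panel of kinases. Inhibitor stock 50 µM in 100% DMSO; tested at 10 µM. ATP and substrate at final levels near Km. Final buffer: 50 mM Hepes/NaOH pH 7.4, 40 µM Na3VO4, 0.005% Tween-20, 1 mM DTT, MnCl2 or MgCl2 at kinase-dependent levels. Started by adding ATP/substrate. Reaction run at room temperature, time varied by kinase. Detection mix in 50 mM Hepes pH 7.4, 0.1% BSA, 150 mM KF, incubated ≥1 h at room temperature. Activity expressed as % of uninhibited control; n=2.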

The target in assay [2] is T1, Mitogen-activated protein kinase 12 (Homo sapiens) (UniProt P53778).
T1 sequence (whole entry): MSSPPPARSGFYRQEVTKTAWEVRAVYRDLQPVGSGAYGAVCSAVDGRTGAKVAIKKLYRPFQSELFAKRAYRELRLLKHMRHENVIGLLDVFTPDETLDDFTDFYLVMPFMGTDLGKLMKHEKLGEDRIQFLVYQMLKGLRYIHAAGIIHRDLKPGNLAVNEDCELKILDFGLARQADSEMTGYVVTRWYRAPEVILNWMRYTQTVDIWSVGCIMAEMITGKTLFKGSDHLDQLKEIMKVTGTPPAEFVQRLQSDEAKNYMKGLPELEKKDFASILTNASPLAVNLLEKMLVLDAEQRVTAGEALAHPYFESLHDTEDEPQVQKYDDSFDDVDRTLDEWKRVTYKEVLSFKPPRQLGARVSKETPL
Briefly: Inhibition of p38-gamma at 10 uM by HTRF assay relative to control. The procedure, abridged: as §1
(In TR-FRET formats the signal depends on donor and acceptor labels being close together.)

Assay [3] addresses Tyrosine-protein kinase Fes/Fps (Homo sapiens) (UniProt P07332). Briefly: Inhibition of FES at 10 uM by HTRF assay relative to control. The gist of the method:
as §1

The target in assay [4] is Tyrosine-protein kinase Lck (Homo sapiens) (UniProt P06239). Briefly: Inhibition of Lck at 10 uM by HTRF assay relative to control. The procedure, abridged:
as §1

Assay [5] concerns the target Mitogen-activated protein kinase 8 (Homo sapiens) (UniProt P45983). Kind of assay: Inhibition of JNK1 at 10 uM by HTRF assay relative to control. The gist of the method:
as §1

Assay [6] concerns the target T2, Serine/threonine-protein kinase Chk1 (Homo sapiens) (UniProt O14757).
T2 sequence (whole entry): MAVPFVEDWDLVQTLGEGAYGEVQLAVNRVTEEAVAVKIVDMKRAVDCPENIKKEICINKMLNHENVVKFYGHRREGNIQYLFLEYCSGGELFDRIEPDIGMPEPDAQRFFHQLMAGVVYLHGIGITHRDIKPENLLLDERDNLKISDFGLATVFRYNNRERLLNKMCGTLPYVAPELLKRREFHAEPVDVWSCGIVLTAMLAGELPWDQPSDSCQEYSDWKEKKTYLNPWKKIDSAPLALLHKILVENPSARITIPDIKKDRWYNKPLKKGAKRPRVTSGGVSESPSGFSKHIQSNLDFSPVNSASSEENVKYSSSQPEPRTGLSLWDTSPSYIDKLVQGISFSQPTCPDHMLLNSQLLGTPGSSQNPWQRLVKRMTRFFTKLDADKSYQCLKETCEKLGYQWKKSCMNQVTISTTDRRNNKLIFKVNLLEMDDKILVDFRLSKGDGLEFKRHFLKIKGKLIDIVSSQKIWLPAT
Briefly: Inhibition of CHK1 at 10 uM by HTRF assay relative to control. The procedure, abridged:
as §1

Assay [7] concerns the target Cyclin-dependent kinase 2 (Homo sapiens) (UniProt P24941). Briefly: Inhibition of CDK2 at 10 uM by HTRF assay relative to control. The procedure, abridged: as §1
Assay [8] concerns the target Ribosomal protein S6 kinase beta-1 (Homo sapiens) (UniProt P23443). Kind of assay: Inhibition of p70S6K at 10 uM by HTRF assay relative to control. The procedure, abridged:
as §1

Assay [9] concerns the target High affinity nerve growth factor receptor (Homo sapiens) (UniProt P04629). Briefly: Inhibition of TrkA at 10 uM by HTRF assay relative to control. The procedure, abridged: as §1
Assay [10] has as its target Cyclin-dependent kinase 1 (Homo sapiens) (UniProt P06493). Kind of assay: Inhibition of CDK1 at 10 uM by HTRF assay relative to control. The gist of the method: as §1
Assay [11] concerns the target Mitogen-activated protein kinase 1 (Homo sapiens) (UniProt P28482). Kind of assay: Inhibition of ERK2 at 10 uM by HTRF assay relative to control. The gist of the method:
as §1

The target in assay [12] is Proto-oncogene tyrosine-protein kinase Src (Homo sapiens) (UniProt P12931). Kind of assay: Inhibition of Src at 10 uM by HTRF assay relative to control. The gist of the method: as §1
For assay [13], the target named is Protein-tyrosine kinase 6 (Homo sapiens) (UniProt Q13882). Kind of assay: Inhibition of Brk at 10 uM by HTRF assay relative to control. The procedure, abridged: as §1
The nature of assay [14]: Inhibition of IRK at 10 uM by HTRF assay relative to control. The gist of the method:
as §1

For assay [15], the target named is Serine/threonine-protein kinase Chk2 (Homo sapiens) (UniProt O96017). Kind of assay: Inhibition of CHK2 at 10 uM by HTRF assay relative to control. The gist of the method: as §1
The target of assay [16] is Tyrosine-protein kinase Lyn (Homo sapiens) (UniProt P07948). Briefly: Inhibition of Lyn at 10 uM by HTRF assay relative to control. The procedure, abridged:
as §1

Assay [17] has as its target Insulin-like growth factor 1 receptor (Homo sapiens) (UniProt P08069). Kind of assay: Inhibition of IGF1R at 10 uM by HTRF assay relative to control. The procedure, abridged:
as §1

The target in assay [18] is Tyrosine-protein kinase ABL1 (Homo sapiens) (UniProt P00519). Briefly: Inhibition of Abl at 10 uM by HTRF assay relative to control. The procedure, abridged: as §1
The target of assay [19] is RAC-alpha serine/threonine-protein kinase (Homo sapiens) (UniProt P31749). Kind of assay: Inhibition of AKT1/PKBalpha at 10 uM by HTRF assay relative to control. The gist of the method:
as §1

Assay [20] concerns the target Rho-associated protein kinase 2 (Homo sapiens) (UniProt O75116). Kind of assay: Inhibition of ROCK2 at 10 uM by HTRF assay relative to control. The procedure, abridged: as §1

Mitogen-activated protein kinase 1 (Homo sapiens), sequence (P28482 whole entry): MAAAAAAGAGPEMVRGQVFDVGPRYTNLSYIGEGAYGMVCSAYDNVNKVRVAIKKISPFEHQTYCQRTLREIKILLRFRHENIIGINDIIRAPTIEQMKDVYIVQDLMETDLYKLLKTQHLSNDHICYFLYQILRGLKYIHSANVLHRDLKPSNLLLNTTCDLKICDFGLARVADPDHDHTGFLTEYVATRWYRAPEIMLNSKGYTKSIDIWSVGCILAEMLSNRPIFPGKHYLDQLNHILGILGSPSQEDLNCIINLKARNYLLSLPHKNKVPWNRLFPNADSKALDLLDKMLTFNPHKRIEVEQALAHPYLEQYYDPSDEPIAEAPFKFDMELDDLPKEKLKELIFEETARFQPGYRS
Proto-oncogene tyrosine-protein kinase Src (Homo sapiens), sequence (P12931 2-536 limits assumed): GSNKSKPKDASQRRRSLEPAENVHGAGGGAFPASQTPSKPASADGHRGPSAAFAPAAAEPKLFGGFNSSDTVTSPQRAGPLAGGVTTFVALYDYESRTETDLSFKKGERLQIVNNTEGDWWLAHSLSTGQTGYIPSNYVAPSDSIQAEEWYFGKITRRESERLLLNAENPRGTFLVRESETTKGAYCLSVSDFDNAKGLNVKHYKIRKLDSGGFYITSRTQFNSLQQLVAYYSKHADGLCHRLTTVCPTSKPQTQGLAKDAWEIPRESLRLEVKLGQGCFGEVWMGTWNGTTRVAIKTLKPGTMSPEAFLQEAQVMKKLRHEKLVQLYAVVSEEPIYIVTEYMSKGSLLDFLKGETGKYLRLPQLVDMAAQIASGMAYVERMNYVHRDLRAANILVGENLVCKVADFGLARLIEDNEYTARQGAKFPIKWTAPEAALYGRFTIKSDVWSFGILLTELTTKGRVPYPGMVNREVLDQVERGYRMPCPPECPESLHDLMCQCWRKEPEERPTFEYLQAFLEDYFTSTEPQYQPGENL
Rho-associated protein kinase 2 (Homo sapiens), sequence (O75116 whole entry, looked up): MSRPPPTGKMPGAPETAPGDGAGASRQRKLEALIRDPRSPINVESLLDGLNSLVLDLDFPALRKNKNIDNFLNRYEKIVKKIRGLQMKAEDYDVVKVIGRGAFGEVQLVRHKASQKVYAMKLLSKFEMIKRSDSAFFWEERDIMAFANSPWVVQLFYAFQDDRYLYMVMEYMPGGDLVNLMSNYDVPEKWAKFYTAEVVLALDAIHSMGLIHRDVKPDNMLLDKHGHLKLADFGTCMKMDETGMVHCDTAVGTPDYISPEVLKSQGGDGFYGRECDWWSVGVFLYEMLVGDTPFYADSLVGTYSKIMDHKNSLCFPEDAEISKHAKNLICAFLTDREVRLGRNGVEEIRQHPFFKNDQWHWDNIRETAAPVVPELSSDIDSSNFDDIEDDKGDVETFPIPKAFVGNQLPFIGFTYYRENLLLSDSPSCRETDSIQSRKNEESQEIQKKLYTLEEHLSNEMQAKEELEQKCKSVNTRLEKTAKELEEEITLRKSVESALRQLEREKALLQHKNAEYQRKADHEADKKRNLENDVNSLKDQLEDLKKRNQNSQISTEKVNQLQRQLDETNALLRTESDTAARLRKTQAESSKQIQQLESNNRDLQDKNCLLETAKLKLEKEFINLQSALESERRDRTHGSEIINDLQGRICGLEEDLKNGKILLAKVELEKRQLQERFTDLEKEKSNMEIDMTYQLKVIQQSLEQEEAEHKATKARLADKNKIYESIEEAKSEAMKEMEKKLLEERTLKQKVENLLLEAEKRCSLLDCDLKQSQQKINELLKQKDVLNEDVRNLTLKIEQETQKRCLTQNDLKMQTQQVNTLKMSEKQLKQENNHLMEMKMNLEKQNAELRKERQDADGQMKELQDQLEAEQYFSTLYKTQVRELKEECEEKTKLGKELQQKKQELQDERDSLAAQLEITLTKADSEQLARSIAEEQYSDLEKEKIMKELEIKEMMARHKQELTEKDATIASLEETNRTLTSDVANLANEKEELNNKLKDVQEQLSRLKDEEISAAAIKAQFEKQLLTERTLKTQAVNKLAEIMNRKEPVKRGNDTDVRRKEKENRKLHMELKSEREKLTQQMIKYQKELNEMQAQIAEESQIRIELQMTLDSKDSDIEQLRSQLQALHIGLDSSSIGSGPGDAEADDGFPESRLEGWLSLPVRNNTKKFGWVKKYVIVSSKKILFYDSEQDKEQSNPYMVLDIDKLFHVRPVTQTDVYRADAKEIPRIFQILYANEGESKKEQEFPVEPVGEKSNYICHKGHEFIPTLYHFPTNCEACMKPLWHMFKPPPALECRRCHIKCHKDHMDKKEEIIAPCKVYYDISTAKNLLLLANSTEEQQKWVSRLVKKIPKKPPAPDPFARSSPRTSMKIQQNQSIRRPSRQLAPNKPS
Tyrosine-protein kinase Fes/Fps (Homo sapiens), sequence (P07332 whole entry): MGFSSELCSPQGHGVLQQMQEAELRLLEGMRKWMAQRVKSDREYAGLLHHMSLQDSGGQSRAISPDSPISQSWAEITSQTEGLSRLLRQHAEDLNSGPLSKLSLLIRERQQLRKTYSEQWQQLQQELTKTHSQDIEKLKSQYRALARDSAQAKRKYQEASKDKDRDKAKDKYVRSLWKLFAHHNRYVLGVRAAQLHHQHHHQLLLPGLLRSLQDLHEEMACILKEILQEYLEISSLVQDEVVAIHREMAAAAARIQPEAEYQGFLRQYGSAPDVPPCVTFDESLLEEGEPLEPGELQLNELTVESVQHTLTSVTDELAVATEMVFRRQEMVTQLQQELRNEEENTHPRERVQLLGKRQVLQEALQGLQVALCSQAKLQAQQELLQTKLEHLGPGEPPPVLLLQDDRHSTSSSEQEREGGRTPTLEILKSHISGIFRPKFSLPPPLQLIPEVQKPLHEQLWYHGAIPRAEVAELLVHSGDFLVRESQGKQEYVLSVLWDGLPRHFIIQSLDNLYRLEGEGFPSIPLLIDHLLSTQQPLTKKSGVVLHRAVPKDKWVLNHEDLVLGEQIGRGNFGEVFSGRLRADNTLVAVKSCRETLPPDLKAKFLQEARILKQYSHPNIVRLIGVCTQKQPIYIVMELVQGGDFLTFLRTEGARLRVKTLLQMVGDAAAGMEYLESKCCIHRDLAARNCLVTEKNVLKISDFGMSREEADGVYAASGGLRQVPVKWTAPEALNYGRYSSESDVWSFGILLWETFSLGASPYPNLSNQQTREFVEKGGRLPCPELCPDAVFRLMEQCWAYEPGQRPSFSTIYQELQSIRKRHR
Tyrosine-protein kinase Lyn (Homo sapiens), sequence (P07948 2-512 limits assumed): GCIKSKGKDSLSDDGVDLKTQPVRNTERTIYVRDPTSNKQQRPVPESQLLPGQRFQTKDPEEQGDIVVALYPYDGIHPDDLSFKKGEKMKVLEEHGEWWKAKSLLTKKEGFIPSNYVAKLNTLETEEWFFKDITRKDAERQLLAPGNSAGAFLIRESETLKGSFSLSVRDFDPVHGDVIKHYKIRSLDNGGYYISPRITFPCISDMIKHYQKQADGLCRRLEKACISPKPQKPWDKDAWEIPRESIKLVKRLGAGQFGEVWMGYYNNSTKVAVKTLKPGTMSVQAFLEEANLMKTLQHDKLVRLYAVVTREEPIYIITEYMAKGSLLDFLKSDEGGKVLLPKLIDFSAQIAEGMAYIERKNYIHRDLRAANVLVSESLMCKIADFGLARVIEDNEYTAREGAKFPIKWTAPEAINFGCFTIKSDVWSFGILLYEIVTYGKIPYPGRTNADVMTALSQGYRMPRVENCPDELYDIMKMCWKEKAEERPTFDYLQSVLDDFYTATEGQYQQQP
Tyrosine-protein kinase ABL1 (Homo sapiens), sequence (P00519 whole entry): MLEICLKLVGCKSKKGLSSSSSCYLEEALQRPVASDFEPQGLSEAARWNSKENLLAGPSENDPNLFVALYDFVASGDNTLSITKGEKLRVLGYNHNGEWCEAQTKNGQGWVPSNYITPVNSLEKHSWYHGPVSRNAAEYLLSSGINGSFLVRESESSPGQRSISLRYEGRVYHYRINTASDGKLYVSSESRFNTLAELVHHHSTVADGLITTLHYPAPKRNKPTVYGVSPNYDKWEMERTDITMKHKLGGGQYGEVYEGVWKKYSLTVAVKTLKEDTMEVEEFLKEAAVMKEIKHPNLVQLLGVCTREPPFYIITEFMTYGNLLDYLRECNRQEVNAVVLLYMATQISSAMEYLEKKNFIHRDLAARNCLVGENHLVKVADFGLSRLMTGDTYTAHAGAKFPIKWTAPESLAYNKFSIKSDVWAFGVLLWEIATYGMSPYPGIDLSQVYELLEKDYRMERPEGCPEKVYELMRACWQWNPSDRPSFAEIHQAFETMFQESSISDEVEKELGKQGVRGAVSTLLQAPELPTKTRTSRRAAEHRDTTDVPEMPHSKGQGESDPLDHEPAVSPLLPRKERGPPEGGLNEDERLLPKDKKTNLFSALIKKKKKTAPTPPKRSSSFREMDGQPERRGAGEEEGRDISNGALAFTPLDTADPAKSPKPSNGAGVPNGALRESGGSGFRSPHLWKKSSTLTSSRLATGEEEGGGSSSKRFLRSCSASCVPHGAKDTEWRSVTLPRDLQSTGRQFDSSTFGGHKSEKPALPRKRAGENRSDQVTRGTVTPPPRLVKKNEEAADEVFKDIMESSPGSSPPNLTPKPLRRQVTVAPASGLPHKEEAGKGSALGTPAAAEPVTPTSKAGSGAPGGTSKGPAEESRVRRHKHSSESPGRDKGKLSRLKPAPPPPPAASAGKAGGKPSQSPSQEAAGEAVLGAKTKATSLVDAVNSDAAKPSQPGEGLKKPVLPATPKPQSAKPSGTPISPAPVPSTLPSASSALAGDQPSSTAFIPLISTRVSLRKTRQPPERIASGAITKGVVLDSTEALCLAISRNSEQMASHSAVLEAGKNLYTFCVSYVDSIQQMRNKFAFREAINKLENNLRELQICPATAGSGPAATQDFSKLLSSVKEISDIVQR
Cyclin-dependent kinase 1 (Homo sapiens), sequence (P06493 whole entry, looked up): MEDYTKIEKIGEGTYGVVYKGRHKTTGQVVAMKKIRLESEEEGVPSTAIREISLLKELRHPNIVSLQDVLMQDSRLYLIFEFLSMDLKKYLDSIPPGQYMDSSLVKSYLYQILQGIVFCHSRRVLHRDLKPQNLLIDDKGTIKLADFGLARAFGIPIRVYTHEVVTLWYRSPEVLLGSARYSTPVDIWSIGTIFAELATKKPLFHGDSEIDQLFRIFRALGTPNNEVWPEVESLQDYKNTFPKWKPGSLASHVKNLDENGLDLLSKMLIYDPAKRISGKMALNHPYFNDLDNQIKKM

Take `O=C(NCc1cccnc1)c1cccc(-c2ccc(Nc3ccc4ncsc4c3)nn2)c1`: the inhibition in assay [1] amounted to 16%; in [2], 5%; in assay [3], 18%; in assay [4], 42%; in assay [5] it was 55%; in [6], 6%. The inhibition is 0% in assay [7]; 79% in assay [8]; 0% in assay [9]; 0% in assay [10]; 40% in [11]; 11% in assay [12]. Further, the inhibition in assay [13] is 48%; in assay [14] it was 73%; in assay [15], 28%; in assay [16], 48%; in [17], 32%; in [18], 23%. Further, the inhibition was determined as 5% in assay [19] and 93% in assay [20].
In the case of `CC(=O)N1CCN(C(=O)c2cccc(Nc3cc(N(C)c4cccc(C)c4)ncn3)c2)CC1`, the inhibition in [1] is 0%; in [2] it was 3%; in assay [3] it was 18%; in [4], 27%; in [5], 0%; in assay [6], 2%. Also, the inhibition in assay [7] worked out at 9%; in assay [8], 4%; in assay [9], 12%; in assay [10] it was 0%; in assay [11] it was 0%; in assay [12], 17%. Also, the inhibition stood at 1% in assay [13]; 0% in [14]; 0% in assay [15]; 29% in assay [16]; 0% in assay [17]; 47% in assay [18]. The inhibition in assay [19] and in assay [20] was 0% throughout.
Regarding `O=C(c1nc(SCc2ccc(Cl)cc2)n2ccccc12)N1CCN(c2cc(Nc3cccc(Br)c3)ncn2)CC1`, the inhibition in [1] stood at 1%; in [2] it was 0%; in assay [3], 0%; in assay [4], 0%; in assay [5], 7%; in assay [6] it was 5%. Besides, the inhibition was found to be 5% in assay [7]; 6% in [8]; 5% in [9]; 8% in [10]; 1% in [11]; 2% in assay [12]. Also, the inhibition in [13] is 24%; in assay [14], 0%; in [15], 6%; in assay [16], 4%; in assay [17], 0%; in assay [18], 10%. Moreover, the inhibition in assay [19] and in assay [20] was 0% in each case.
Regarding `Cc1cccc(Nc2nccc3c2CN(C(=O)c2cc(C)n(C)c2C)CC3)c1`, the inhibition in [1] is 0%; in [2] it was 1%; in assay [3] it was 2%; in [4] it was 0%; in [5], 0%; in assay [6], 3%. For the same compound, the inhibition turned out to be 8% in [7]; 6% in assay [8]; 4% in assay [9]; 0% in assay [10]; 6% in assay [11]; 0% in assay [12]. Also, the inhibition in assay [13] came out at 13%; in assay [14] it was 0%; in assay [15], 0%; in assay [16] it was 6%; in assay [17], 0%; in assay [18] it was 0%. Further, the inhibition in assay [19] and in [20] was 0% each time.
With `Cc1cccc(N(C)c2cc(N3CCN(CC(=O)Nc4nc(-c5ccccc5)cs4)CC3)ncn2)c1`, the inhibition in assay [1] was 0%; in assay [2], 3%; in assay [3] it was 0%; in assay [4], 0%; in assay [5], 0%; in [6], 1%. In addition, the inhibition in assay [7] was determined as 2%; in assay [8], 3%; in assay [9] it was 8%; in assay [10], 0%; in assay [11], 0%; in assay [12], 0%. Also, the inhibition in [13] was determined as 22%; in assay [14] it was 0%; in [15] it was 0%; in [16], 2%; in [17], 6%; in [18], 6%. The inhibition in [19] and in assay [20] was 0% in each case.
On to `COC[C@@H]1CCCN1C(=O)[C@@H]1CCCN1c1nccc(Nc2ccccc2)n1`, for which the inhibition in assay [1] turned out to be 0%; in assay [2] it was 4%; in [3], 8%; in assay [4] it was 0%; in [5] it was 0%; in assay [6] it was 1%. Moreover, the inhibition in assay [7] came out at 0%; in assay [8], 8%; in [9], 8%; in assay [10], 3%; in [11], 0%; in assay [12], 0%. The inhibition in assay [13] was determined as 5%; in [14], 0%; in [15] it was 3%; in assay [16], 0%; in assay [17], 0%; in [18], 3%. Also, the values for the inhibition in assay [19] and in assay [20] were 0% and 3%, respectively.
In the case of `COc1ccc(-c2noc(CN3CCN(c4cc(Nc5cccc(O)c5)ncn4)CC3)n2)cc1`, the inhibition in [1] was determined as 0%; in assay [2] it was 0%; in assay [3] it was 7%; in assay [4], 0%; in assay [5], 0%; in assay [6], 2%. Further, the inhibition in assay [7] was 6%; in assay [8], 12%; in assay [9] it was 7%; in assay [10], 0%; in assay [11], 1%; in assay [12], 3%. Moreover, the inhibition in assay [13] stood at 5%; in assay [14] it was 0%; in [15] it was 0%; in [16] it was 3%; in assay [17], 0%; in [18] it was 0%. For the same compound, the inhibition in [19] and in assay [20] was 0% each time.
As for `Cc1cccc(Oc2ccnc(N3CCN(CC(=O)Nc4cccc5c4CCCC5)CC3)n2)c1`, the inhibition was determined as 5% in assay [1]; 0% in assay [2]; 23% in assay [3]; 0% in [4]; 0% in [5]; 5% in [6]. Moreover, the inhibition in assay [7] was found to be 4%; in assay [8], 14%; in [9], 10%; in assay [10], 0%; in [11], 6%; in [12], 5%. Moreover, the inhibition in [13] was determined as 0%; in assay [14], 0%; in assay [15] it was 3%; in assay [16] it was 1%; in [17], 0%; in assay [18], 1%. In addition, the inhibition in [19] stood at 1%; in assay [20], 0%.
With `CN(CCc1ccccn1)C(=O)[C@@H]1CCCN1c1nccc(Nc2ccccc2)n1`, the inhibition was determined as 0% in assay [1]; 2% in assay [2]; 8% in assay [3]; 0% in assay [4]; 0% in assay [5]; 1% in [6]. In addition, the inhibition stood at 5% in assay [7]; 12% in [8]; 8% in assay [9]; 0% in assay [10]; 3% in [11]; 0% in assay [12]. For the same compound, the inhibition was 0% in assay [13]; 0% in assay [14]; 3% in [15]; 0% in assay [16]; 0% in assay [17]; 8% in [18]. In addition, the inhibition was determined as 1% in assay [19] and 0% in [20].
